Data as given in PMC3359464 (Medicinal Chemistry Research, 2011).
One block for each compound: values may come before it. Residues, ends and D or L forms follow the SMILES beside them.

Assays:
APM [1] = molecular target: T1, APM (Sus scrofa, UniProt P15145, species not given); assay: Degradation rates of EMs by purified APM with and without inhibitors; type: biochemical; settings: purified APM (commercially available enzyme), pH 7.4
T1 sequence (P15145 2-963): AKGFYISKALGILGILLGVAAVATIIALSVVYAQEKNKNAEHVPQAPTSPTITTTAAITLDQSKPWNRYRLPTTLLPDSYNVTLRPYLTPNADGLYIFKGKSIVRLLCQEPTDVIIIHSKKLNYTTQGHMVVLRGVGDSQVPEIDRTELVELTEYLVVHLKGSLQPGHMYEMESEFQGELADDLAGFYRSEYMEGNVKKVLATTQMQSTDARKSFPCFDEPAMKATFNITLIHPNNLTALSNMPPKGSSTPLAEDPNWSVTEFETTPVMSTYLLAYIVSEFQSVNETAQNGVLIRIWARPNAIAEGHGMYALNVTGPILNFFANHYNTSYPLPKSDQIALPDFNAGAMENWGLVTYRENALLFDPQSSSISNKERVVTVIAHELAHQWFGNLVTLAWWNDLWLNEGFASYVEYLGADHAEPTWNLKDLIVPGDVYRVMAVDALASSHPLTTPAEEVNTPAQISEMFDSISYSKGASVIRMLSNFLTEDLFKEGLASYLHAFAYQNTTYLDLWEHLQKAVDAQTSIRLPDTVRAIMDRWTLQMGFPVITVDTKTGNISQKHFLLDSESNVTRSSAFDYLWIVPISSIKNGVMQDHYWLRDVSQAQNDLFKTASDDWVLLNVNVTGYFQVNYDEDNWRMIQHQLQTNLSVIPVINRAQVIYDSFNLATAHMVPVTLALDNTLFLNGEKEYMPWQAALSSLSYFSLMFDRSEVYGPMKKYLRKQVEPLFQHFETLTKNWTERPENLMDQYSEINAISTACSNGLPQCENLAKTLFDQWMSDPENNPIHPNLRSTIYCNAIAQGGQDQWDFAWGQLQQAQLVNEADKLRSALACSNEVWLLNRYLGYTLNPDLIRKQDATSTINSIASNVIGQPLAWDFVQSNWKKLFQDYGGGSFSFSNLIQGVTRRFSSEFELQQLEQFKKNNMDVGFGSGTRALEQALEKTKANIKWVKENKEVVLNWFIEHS

APM [2] = molecular target: T2, APM (Sus scrofa, UniProt P15145); assay: as above; type: biochemical
T2 sequence (P15145 2-963): T1 sequence (P15145 2-963)

DPP IV = assay: Degradation rates of EMs by purified DPP IV with and without inhibitors; type: biochemical
Procedure, shortened: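 Commercial purified DPP IV at 0.002 mg protein/ml incubated with endomorphin and test compound (1 mM solutions in 50 mM Tris–HCl, pH 7.4) at 37°C for 0, 7.5, 15, 22.5 and 30 min. Stopped on ice with 1 M HCl, centrifuged, RP-HPLC on C18 (0.1% TFA/acetonitrile gradient). k from linear regression of ln(A/A0) versus time; % inhibition from k with and without inhibitor. Three experiments in duplicate; mean ± SEM.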

[3] = Blood-brain barrier crossing; type: in vivo; settings: preliminary results
[4] = system: rat spinal cord homogenate; settings: ref Sugimoto-Watanabe et al., [1999]; cited from earlier work
[5] = substrate EM-1, 37°C, 0-30 min, Tris-HCl pH 7.4
[6] = substrate EM-2, 37°C, 0-30 min, Tris-HCl pH 7.4

Compound: NC(=O)[C@H](Cc1ccccc1)NC(=O)[C@H](Cc1c[nH]c2ccccc12)NC(=O)[C@@H]1CCCN1C(=O)[C@@H](N)Cc1ccc(O)cc1 [EM-1, Tyr-Pro-Trp-Phe-NH2]
half-life (APM [1]): 19.7 ± 0.5 min
100 × k, degradation rate of EM-1 by APM alone (APM [2]; without inhibitor, 37°C): 3.51 ± 0.09 min⁻¹
half-life (DPP IV; purified DPP IV (commercially available enzyme), pH 7.4): 16.7 ± 0.52 min
Resistance to DPP IV relative to EM-2 (DPP IV; without inhibitor): about 1.5 times
100 × k, degradation rate of EM-1 by DPP IV alone (DPP IV; without inhibitor, 37°C): 4.12 ± 0.2 min⁻¹

Compound: Ile-Pro-Ile [Diprotin A]
100 × k, degradation rate of EM-1 by DPP IV in the presence of inhibitor (DPP IV; [5]): 0.13 ± 0.01 min⁻¹
100 × k, degradation rate of EM-2 by DPP IV in the presence of inhibitor (DPP IV; [6]): 0.18 ± 0.01 min⁻¹

Compound: C[C@H](NC(=O)[C@@H]1CCCN1C(=O)[C@@H](N)Cc1ccc(O)cc1)C(N)=O [EMDB-2, Tyr-Pro-Ala-NH2] (H-Tyr-Pro-Ala-NH2; N-terminus assumed)
Crossing of the blood-brain barrier [3]: do not cross the blood–brain barrier

100 × k, degradation rate of EM-1 by APM in the presence of inhibitor (APM [2]; [5]): 1.88 ± 0.09 min⁻¹
100 × k, degradation rate of EM-2 by APM in the presence of inhibitor (APM [2]; [6]): 1.50 ± 0.05 min⁻¹
Compound: CCCCC[C@H](CC(=O)NO)C(=O)N[C@H](C(=O)N1CCC[C@H]1CO)C(C)C [Actinonin, actinonin]
Effect on EM-1 degradation in rat spinal cord homogenate [4]: significantly blocked EM-1 degradation
